Only some compounds are listed: those with a hit (about 11% of all), similar ones and a draw of the others.
RORA act: activates the human nuclear receptor RORA; AID 560; CHO-K1 Gal4-RORA LBD luciferase reporter, luminescence; percent increase over mock-subtracted basal signal; 1.5% of 65,000 active; activation, % at 10 µM;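 active = activation above the mean of all tested compounds plus 3 SD, cut at about 49% in these data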;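 note: 0% = DMSO-treated RORA cells and 100% = added signal equal to DMSO minus mock-transfected cells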
M1 antag: blocks the rat M1 muscarinic receptor response to acetylcholine; 3.4% of 64,000 active; CHO-M1 cells, Fluo-4 calcium, ACh EC80 antagonist mode; stronger effect = lower value; P08482; B-score at 10 µM;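 active = calcium fluorescence response, raw or row-and-column corrected B-score, differing from the plate sample mean either way at a set confidence level, mostly lower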
mHtt clearance: mutant huntingtin protein clearance; HeLa Exon1htt(103Q)mCFP, aggregate imaging; zero = plate's median compound well; inhibition, % at 1.5 µM; 0.42% of 47,000 active;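 active = inhibition of aggregate fluorescence above about 70%, also judged a hit by eye on the cell image, limit read from the data, passing the limit was not always enough; inconclusive = no rule stated for this call; inactive = not judged a hit on image review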;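 note: cells exposed to compound for three days before fixation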
SF-1 act: SF-1 (human) activation. activation, % at 10 µM. Q13285. 1.9% of 65,000 active. CHO-K1 Gal4-SF-1 LBD luciferase reporter; % increase over DMSO SF-1-specific signal;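 active = activation above the mean activation of all tested compounds plus 3 SD, cut at about 50% in these data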
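Material: CHO-K1 cells with Gal4–hSF-1 LBD chimera plus Gal4-driven luciferase / Input: 4,000 CHO-K1 cells per well / Incubation: compound exposure 20 h at 37 °C / Signal: luminescence read 15 min after SteadyLite luciferase reagent, after room-temperature equilibration / Read-out: percent activation versus DMSO / Benchmarks: DMSO negative control and −SF1 background wells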
D1 allo mod: D1 dopamine receptor (human) allosteric modulation. P21728. HEK293 D1, CRE-luciferase, dopamine EC30 potentiation; actives deviate in either direction. B-score at 10 µM. 5.9% of 58,000 active. AID 641;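 active = luminescence count or its row- and column-corrected plate score outside the 99.7% band of the plate's sample wells, on either side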
Target sequence (P21728 whole entry, looked up): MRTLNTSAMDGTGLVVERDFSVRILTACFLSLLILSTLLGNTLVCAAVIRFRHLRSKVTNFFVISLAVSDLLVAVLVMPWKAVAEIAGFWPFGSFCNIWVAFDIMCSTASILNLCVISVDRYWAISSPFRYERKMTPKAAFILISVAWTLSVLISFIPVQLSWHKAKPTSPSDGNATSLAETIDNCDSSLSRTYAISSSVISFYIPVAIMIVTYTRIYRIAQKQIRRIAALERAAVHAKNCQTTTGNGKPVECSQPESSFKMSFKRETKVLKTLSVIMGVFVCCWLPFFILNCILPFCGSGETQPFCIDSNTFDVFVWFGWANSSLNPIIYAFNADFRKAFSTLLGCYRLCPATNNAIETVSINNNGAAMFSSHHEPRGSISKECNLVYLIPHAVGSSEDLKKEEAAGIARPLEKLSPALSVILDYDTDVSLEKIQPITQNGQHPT
M1 agonist: agonists of M1 muscarinic receptor. CHO-M1 cells, Fluo-4 calcium fluorescence, agonist mode; stronger effect = higher value. B-score at 10 µM. 3% of 64,000 active;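 active = fluorescence rise, raw or as B-score row- and column-corrected plate score, outside the 99.7% band of its plate's samples, either direction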
M1 antag conf: confirmation of rat M1 muscarinic receptor antagonists; CHO-M1 cells, Fluo-4 calcium, ACh EC80 antagonism; stronger effect = lower value; AID 677; shares compounds with M1 antag; 43% of 1,700 active; calcium response (max-min fluorescence) at 10 µM;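 active = calcium response below the same-plate mean of wells given acetylcholine alone at its 80%-effect dose, minus 3 SD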;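 note: raw fluorescence intensity difference in arbitrary instrument units and not normalized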
mGluR4 antag: acts on human mGluR4 in M1 antagonist selectivity test; shares compounds with M1 antag; CHO-mGluR4 calcium flux, Fluo-4 fluorescence, glutamate EC80; stronger effect = lower value; fluorescence response (max-min) at 10 µM; 0.9% of 1,700 active; AID 678;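 active = fluorescence response below the plate's average for near-maximal glutamate wells, less 3 SD of those wells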;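 note: raw unnormalized fluorescence span taken in the window right after glutamate addition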
* hit, by the source's call.

How did COc1ccc(S(=O)(=O)N2CCC(O)(c3ccc(Cl)cc3)CC2)cc1 do in these assays?
RORA act: -11; M1 antag: -3.8*; mHtt clearance: -28; SF-1 act: 6; D1 allo mod: -1.3; M1 agonist: 0.18; M1 antag conf: 379*; mGluR4 antag: 243

Results for O=C(CN1C2=NCCN2c2ccccc21)C12CC3CC(CC(C3)C1)C2 ?
RORA act: 0; M1 antag: -9.3*; SF-1 act: -2; D1 allo mod: -1.4; M1 agonist: -0.29; M1 antag conf: 337*; mGluR4 antag: 153

Results for COc1ccc(N2C(=O)CCC(C(=O)Nc3cccc(C)n3)C2c2ccc(OC)c(OC)c2)cc1 (configuration not stated) ?
RORA act: -3; M1 antag: 0.65; SF-1 act: 5; M1 agonist: -0.62

How did COC(=O)c1ccccc1OC(=O)c1ccc(Br)o1 do in these assays?
RORA act: -10; M1 antag: -4.5*; mHtt clearance: -23; SF-1 act: -6; D1 allo mod: -0.033; M1 agonist: 0.86; M1 antag conf: 518; mGluR4 antag: 179

How did COc1ccc(-c2[nH]ncc2-c2cnn(-c3ccccc3)c2)c(O)c1 do in these assays?
M1 antag: -3.3*; mHtt clearance: -16; D1 allo mod: 2.5; M1 agonist: 0.38; M1 antag conf: 553; mGluR4 antag: 202

What do the screens show for `CN1/C(=C\C(=O)c2ccco2)c2ccccc2CC1(C)C`?
RORA act: 14; M1 antag: -2.9*; mHtt clearance: -26; SF-1 act: -12; D1 allo mod: -0.46; M1 agonist: -0.14; M1 antag conf: 641; mGluR4 antag: 244

How did CCN(CC)CCOC(=O)C12CC3CC(CC(C3)C1)C2 do in these assays?
RORA act: -7; M1 antag: -16*; SF-1 act: -1; D1 allo mod: 0.034; M1 agonist: -2.5; M1 antag conf: 173*; mGluR4 antag: 175

What do the screens show for `O=C(OCC(=O)N1CCc2ccccc21)C1=COCCO1`?
RORA act: 4; M1 antag: 0.069; mHtt clearance: 34; SF-1 act: 2; D1 allo mod: 0.33; M1 agonist: 0.7

What do the screens show for `COC(=O)CCC(=O)c1oc2ccccc2c1N`?
RORA act: -16; M1 antag: -0.63; SF-1 act: -12; D1 allo mod: 1.6; M1 agonist: -0.12

How did CCC(=O)Nc1cc(C)c(NC(=O)c2ccccc2OC)cn1 do in these assays?
RORA act: 17; M1 antag: 0.71; mHtt clearance: -10; SF-1 act: 7; D1 allo mod: 2.1; M1 agonist: -1.6

What do the screens show for `CCOc1ccc(S(=O)(=O)Nc2cc(Cl)ccc2O)cc1`?
RORA act: 15; M1 antag: -3.1*; mHtt clearance: 32; SF-1 act: -11; D1 allo mod: -0.21; M1 agonist: -0.058; M1 antag conf: 457*; mGluR4 antag: 225

What do the screens show for `O=C(c1cnn(-c2ccccc2)c1-n1cccc1)N1CCN(C2CCCCC2)CC1`?
RORA act: 21; M1 antag: -0.13; SF-1 act: -6; M1 agonist: -0.49

How did COc1ccc2c(c1OC)C(=O)N(C(C)C(=O)O)C2=O (configuration not stated) do in these assays?
RORA act: -10; M1 antag: 0.11; mHtt clearance: 10; SF-1 act: -6; D1 allo mod: -0.9; M1 agonist: -0.24

What do the screens show for `CCOc1cccc(N(C(=O)Cc2cccs2)C(C(=O)NC2CCCCC2)c2cccn2C)c1` (configuration not stated)?
mHtt clearance: -39

What do the screens show for `FC(F)(F)c1cc(-c2ccco2)nc(-n2nnc3ccccc32)n1`?
RORA act: -4; M1 antag: -0.18; SF-1 act: -1; D1 allo mod: 3.5; M1 agonist: 1.9

How did CC(C1CC1)N(C(=O)c1ccccc1O)c1ccccc1 (configuration not stated) do in these assays?
RORA act: -9; M1 antag: -3.6*; SF-1 act: -21; D1 allo mod: -1.1; M1 agonist: -0.36; M1 antag conf: 548; mGluR4 antag: 218

How did CCc1c(C)c(C#N)c2nc3ccccc3n2c1-n1nc(C)cc1C do in these assays?
RORA act: -16; M1 antag: 0.55; SF-1 act: 0; D1 allo mod: 0.56; M1 agonist: 0.34

How did CC(C)C1N=C2c3ccccc3N=C(SCc3cc(=O)n4ccccc4n3)N2C1=O (configuration not stated) do in these assays?
RORA act: -11; M1 antag: 1.9; SF-1 act: -28; D1 allo mod: 0.92; M1 agonist: -0.083

What do the screens show for `COc1cccc(-c2nc(CS(=O)CC(=O)NCc3ccccc3Cl)c(C)o2)c1` (configuration not stated)?
RORA act: 1; M1 antag: 1.3; mHtt clearance: inconclusive; SF-1 act: -11; D1 allo mod: 1.8; M1 agonist: 0.3

Results for CC(=O)N1CCN(c2ccc(NC(=O)c3ccc(C)cc3)cc2)CC1 ?
mHtt clearance: -33

What do the screens show for `C=C(C)n1c(=O)[nH]c2ccccc21`?
RORA act: 1; M1 antag: -0.58; mHtt clearance: 21; SF-1 act: -3; D1 allo mod: 0.64; M1 agonist: 0.18

How did Cc1cc(OCC(=O)Nc2ccc(S(=O)(=O)N3CCN(C)CC3)cc2)ccc1Cl do in these assays?
mHtt clearance: -41

Results for N=C1N(/N=C/c2ccccc2)C(=Nc2ccccc2)C(=S)N1c1ccccc1 ?
mHtt clearance: -21

How did O=C(c1ccc(CSCc2ccccc2F)o1)N1CCN(c2ccc(N3CCOCC3)nn2)CC1 do in these assays?
RORA act: 3; M1 antag: -1.7*; SF-1 act: 31; D1 allo mod: 0.32; M1 agonist: -0.87; M1 antag conf: 498*; mGluR4 antag: 172

How did CCCCN1C(=O)c2ccc(C(=O)NC3=NCCS3)cc2C1=O do in these assays?
RORA act: 8; M1 antag: -0.091; mHtt clearance: 32; SF-1 act: 21; M1 agonist: -1.2

What do the screens show for `CCOc1cc(S(=O)(=O)N2CCN(Cc3ccccc3)CC2)ccc1Br`?
RORA act: -13; M1 antag: -0.22; mHtt clearance: -32; SF-1 act: 2; D1 allo mod: 1.1; M1 agonist: -0.24
